According to ChEMBL document CHEMBL1159102, “Design, synthesis, and evaluation of 2-aryl-7-(3',4'-dialkoxyphenyl)-pyrazolo[1,5-a]pyrimidines as novel PDE-4 inhibitors” (Bioorg Med Chem Lett, 2010):
Calls of active or inactive are those of the source. The rule behind the calls is not given here.

Columns and labels:
[1] = molecular target: T1, 3',5'-cyclic-AMP phosphodiesterase 4D (Homo sapiens, UniProt Q08499); experiment: Inhibition of human PDE4D
[2] = molecular target: T1, 3',5'-cyclic-AMP phosphodiesterase 4D; experiment: Inhibition of human PDE4D in U937 cells assessed as cAMP level at 10 uM relative to control; format: cell-based; set-up: scale not given: the % may be the effect or the level left; settings: U-937
How it was run: (§1)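 cAMP content of U937 cells was measured after compound exposure and reported as a percentage of the untreated control level. Separately, an EC50 was derived for cAMP accumulation in the same cells.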

[3] = tested on: Mus musculus; experiment: Inhibition of ovalbumin-induced airway hyperresponsiveness in mouse at 30 mg/kg measured after 48 hrs of ovalbumin challenge; format: functional, organism-based; set-up: dose 30 mg/kg
[4] = tested on: Mus musculus; experiment: Inhibition of ovalbumin-induced eosinophil peroxidase activity in mouse bronchoalveolar lavage fluid at 30 mg/kg measured after 62 hrs of ovalbumin challenge relative to control; format: functional; settings: Lung
How it was run: (§2)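 Mice received an ovalbumin inhalation challenge, with compounds given in 0.5% CMC vehicle. Bronchoalveolar lavage fluid was collected 62 h after OVA inhalation, and eosinophil peroxidase activity was measured as a marker of eosinophil infiltration. Data are mean ± SD, n = 9–10 per group, compared with the vehicle group.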

[5] = molecular target: T1, 3',5'-cyclic-AMP phosphodiesterase 4D; experiment: Inhibition of human PDE4D in U937 cells assessed as cAMP level at 20 uM relative to control; format: cell-based; set-up: scale not given: the % may be the effect or the level left; settings: U-937; how it was run: as §1
[6] = Inhibition of PDE4
[7] = Inhibition of PDE7
[8] = molecular target: cGMP-specific 3',5'-cyclic phosphodiesterase (Homo sapiens, UniProt O76074); experiment: Inhibition of PDE5
[9] = Inhibition of PDE3
[10] = molecular target: T1, 3',5'-cyclic-AMP phosphodiesterase 4D; experiment: Inhibition of human PDE4D in U937 cells assessed as cAMP accumulation; format: cell-based, U-937; how it was run: as §1
[11] = tested on: Mus musculus; experiment: Inhibition of ovalbumin-induced airway hyperresponsiveness in mouse at 100 mg/kg measured after 48 hrs of ovalbumin challenge; format: functional, organism-based; set-up: dose 100 mg/kg
[12] = tested on: Mus musculus; experiment: Inhibition of ovalbumin-induced eosinophil peroxidase activity in mouse bronchoalveolar lavage fluid at 100 mg/kg measured after 62 hrs of ovalbumin challenge relative to control; format: functional; settings: Lung; how it was run: as §2

T1 sequence (Q08499 whole entry): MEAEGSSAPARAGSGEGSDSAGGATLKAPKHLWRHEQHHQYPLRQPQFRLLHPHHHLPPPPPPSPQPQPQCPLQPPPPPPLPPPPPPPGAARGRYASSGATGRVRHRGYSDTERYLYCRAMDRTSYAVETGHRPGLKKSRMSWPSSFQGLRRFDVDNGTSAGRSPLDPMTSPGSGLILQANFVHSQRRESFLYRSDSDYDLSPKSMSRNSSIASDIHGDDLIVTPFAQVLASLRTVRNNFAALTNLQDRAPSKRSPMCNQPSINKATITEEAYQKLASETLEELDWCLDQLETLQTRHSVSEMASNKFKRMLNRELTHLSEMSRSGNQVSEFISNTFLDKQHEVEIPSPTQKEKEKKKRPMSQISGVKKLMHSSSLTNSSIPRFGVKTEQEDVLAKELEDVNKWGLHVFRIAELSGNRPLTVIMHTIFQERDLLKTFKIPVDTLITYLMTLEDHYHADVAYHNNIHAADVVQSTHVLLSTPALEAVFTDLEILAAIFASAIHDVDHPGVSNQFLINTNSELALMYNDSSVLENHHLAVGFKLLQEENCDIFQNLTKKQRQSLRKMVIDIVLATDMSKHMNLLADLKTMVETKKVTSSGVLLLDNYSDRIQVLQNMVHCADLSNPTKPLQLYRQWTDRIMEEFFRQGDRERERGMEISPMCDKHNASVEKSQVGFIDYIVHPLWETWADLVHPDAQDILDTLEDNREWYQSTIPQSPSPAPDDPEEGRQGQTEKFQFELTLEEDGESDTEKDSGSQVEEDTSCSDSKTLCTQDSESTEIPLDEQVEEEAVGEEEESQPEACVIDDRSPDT

SMILES	IC50 [1]	other results
CCNC(=O)c1cccc(-c2cc3nccc(-c4ccc(OC(F)F)c(OCC5CC5)c4)n3n2)c1	28 nM	–
FC(F)Oc1ccc(-c2ccnc3cc(-c4cccc(C(F)F)c4)nn23)cc1OCC1CC1	39 nM	–
COc1cccc(-c2cc3nccc(-c4ccc(OC(F)F)c(OCC5CC5)c4)n3n2)c1	30 nM	Activity [2]: 44.4%
CN(CCN)c1cccc(-c2cc3nccc(-c4ccc(OC(F)F)c(OCC5CC5)c4)n3n2)c1	47 nM	–
O=C(Nc1c(Cl)cncc1Cl)c1ccc(OC(F)F)c(OCC2CC2)c1 [ROFLUMILAST]	–	inhibition [3]: Active; inhibition in vivo at 30 mg/kg [4]: 50%
CCOc1cccc(-c2cc3nccc(-c4ccc(OC(F)F)c(OCC5CC5)c4)n3n2)c1	48 nM	–
COc1ccc(-c2ccnc3cc(-c4cccc(Br)c4)nn23)cc1OC1CCCC1	30 nM	Activity [5]: 11.4%
N#CNc1cccc(-c2cc3nccc(-c4ccc(OC(F)F)c(OCC5CC5)c4)n3n2)c1	40 nM	–
Oc1cccc(-c2cc3nccc(-c4ccc(OC(F)F)c(OCC5CC5)c4)n3n2)c1	21 nM	–
NC(=O)Nc1cccc(-c2cc3nccc(-c4ccc(OC(F)F)c(OCC5CC5)c4)n3n2)c1	150 nM	–
N#CCCNc1cccc(-c2cc3nccc(-c4ccc(OC(F)F)c(OCC5CC5)c4)n3n2)c1	83 nM	–
CS(=O)(=O)CNc1cccc(-c2cc3nccc(-c4ccc(OC(F)F)c(OCC5CC5)c4)n3n2)c1	32 nM	–
COc1ccc(-c2cc3nccc(-c4ccc(OC(F)F)c(OCC5CC5)c4)n3n2)cc1OC	25 nM	–
CC(C)OC(=O)c1cccc(-c2cc3nccc(-c4ccc(OC(F)F)c(OCC5CC5)c4)n3n2)c1	40 nM	–
CC(C)(C)OC(=O)N1CCN(c2cccc(-c3cc4nccc(-c5ccc(OC(F)F)c(OCC6CC6)c5)n4n3)c2)CC1	54 nM	–
FC(F)Oc1ccc(-c2ccnc3cc(-c4cc(Cl)ccc4Cl)nn23)cc1OCC1CC1	200 nM	–
COCCOC(=O)c1cccc(-c2cc3nccc(-c4ccc(OC(F)F)c(OCC5CC5)c4)n3n2)c1	160 nM	–
COc1ccc(-c2ccnc3cc(-c4ccc(Cl)cc4)nn23)cc1OC1CCCC1	90 nM	–
Fc1cccc(-c2cc3nccc(-c4ccc(OC(F)F)c(OCC5CC5)c4)n3n2)c1	100 nM	–
FC(F)Oc1ccc(-c2ccnc3cc(-c4cccnc4)nn23)cc1OCC1CC1	27 nM	IC50 [6]: 9 nM; IC50 [7]: 3000 nM; IC50 [8]: 3500 nM; IC50 [9]: > 5000 nM
Nc1cccc(-c2cc3nccc(-c4ccc(OC(F)F)c(OCC5CC5)c4)n3n2)c1	46 nM	–
COc1ccc(-c2ccnc3cc(-c4cccc(Cl)c4)nn23)cc1OC1CCCC1	20 nM	Activity [5]: 19.7%
C=CCOc1cccc(-c2cc3nccc(-c4ccc(OC(F)F)c(OCC5CC5)c4)n3n2)c1	32 nM	–
FC(F)Oc1ccc(-c2ccnc3cc(-c4cccc(Br)c4)nn23)cc1OCC1CC1	13 nM	Activity [2]: 57.1%
COc1ccc(-c2ccnc3cc(-c4ccccc4)nn23)cc1OC1CCCC1	70 nM	–
O=C(O)c1cccc(-c2cc3nccc(-c4ccc(OC(F)F)c(OCC5CC5)c4)n3n2)c1	9 nM	–

SMILES	IC50 [1]	other results
CNc1cccc(-c2cc3nccc(-c4ccc(OC(F)F)c(OCC5CC5)c4)n3n2)c1	40 nM	–
CC(C)(C)NC(=O)c1cccc(-c2cc3nccc(-c4ccc(OC(F)F)c(OCC5CC5)c4)n3n2)c1	44 nM	–
FC(F)Oc1ccc(-c2ccnc3cc(-c4cccc(N5CCCCC5)c4)nn23)cc1OCC1CC1	100 nM	–
FC(F)Oc1ccc(-c2ccnc3cc(-c4cccc(-n5cnnn5)c4)nn23)cc1OCC1CC1	44 nM	–
CN(C)c1cccc(-c2cc3nccc(-c4ccc(OC(F)F)c(OCC5CC5)c4)n3n2)c1	120 nM	–
FC(F)Oc1ccc(-c2ccnc3cc(-c4cccc(C(F)(F)F)c4)nn23)cc1OCC1CC1	190 nM	–
COC(=O)c1cccc(-c2cc3nccc(-c4ccc(OC(F)F)c(OCC5CC5)c4)n3n2)c1	37 nM	–
FC(F)Oc1ccc(-c2ccnc3cc(-c4ccccc4)nn23)cc1OCC1CC1	130 nM	–
COc1ccc(-c2cc3nccc(-c4ccc(OC)c(OC5CCCC5)c4)n3n2)cc1	60 nM	–
COc1cccc(-c2cc3nccc(-c4ccc(OC)c(OC5CCCC5)c4)n3n2)c1	40 nM	Activity [5]: 20.1%
CN(C)C(=O)c1cccc(-c2cc3nccc(-c4ccc(OC(F)F)c(OCC5CC5)c4)n3n2)c1	23 nM	–
FC(F)Oc1ccc(-c2ccnc3cc(-c4cccc(Cl)c4)nn23)cc1OCC1CC1	36 nM	–
COc1cc(OC)cc(-c2cc3nccc(-c4ccc(OC(F)F)c(OCC5CC5)c4)n3n2)c1	29 nM	–
[O-][n+]1cccc(-c2cc3nccc(-c4ccc(OC(F)F)c(OCC5CC5)c4)n3n2)c1	42 nM	IC50 [6]: 26 nM; EC50 [10]: 1610 nM; IC50 [7]: > 5000 nM; IC50 [8]: > 5000 nM; inhibition [11]: Active; IC50 [9]: > 5000 nM; inhibition in vivo at 100 mg/kg [12]: 50%
CCN(CC)C(=O)c1cccc(-c2cc3nccc(-c4ccc(OC(F)F)c(OCC5CC5)c4)n3n2)c1	67 nM	–
COc1ccc(-c2ccnc3cc(-c4ccccc4Br)nn23)cc1OC1CCCC1	140 nM	–
FC(F)Oc1ccc(-c2ccnc3cc(-c4cccc(I)c4)nn23)cc1OCC1CC1	6 nM	IC50 [7]: > 5000 nM; Activity [2]: 19.8%; IC50 [8]: > 5000 nM; IC50 [9]: 2000 nM
COc1ccc(-c2ccnc3cc(-c4ccc(Br)cc4)nn23)cc1OC1CCCC1	130 nM	–
COc1ccc(-c2cc3nccc(-c4ccc(OC(F)F)c(OCC5CC5)c4)n3n2)cc1O	32 nM	–
COc1ccc(-c2ccnc3cc(-c4cc(Cl)ccc4Cl)nn23)cc1OC1CCCC1	30 nM	–
CC(=O)Oc1cccc(-c2cc3nccc(-c4ccc(OC(F)F)c(OCC5CC5)c4)n3n2)c1	18 nM	–
CC(C)Oc1cccc(-c2cc3nccc(-c4ccc(OC(F)F)c(OCC5CC5)c4)n3n2)c1	46 nM	–
FC(F)Oc1ccc(-c2ccnc3cc(-c4cc(Cl)cc(Cl)c4)nn23)cc1OCC1CC1	100 nM	–
COc1ccc(-c2ccnc3cc(-c4ccccc4OC)nn23)cc1OC1CCCC1	70 nM	–
O=C(c1cccc(-c2cc3nccc(-c4ccc(OC(F)F)c(OCC5CC5)c4)n3n2)c1)N1CCCCC1	65 nM	–
